Values after ≈ are worked out from the molar mass of the structure shown.
How the values were obtained:
Candida albicans = assay: Antifungal activity against Candida albicans CA98001; format: functional
In short: (§1)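 Growth inhibition of each strain in vitro, following an earlier method; endpoint is MIC80, the lowest concentration giving 80% growth inhibition, in ng mL-1. Values are means of triplicate determinations, with standard deviation given.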

Aspergillus fumigatus = assay: Antifungal activity against Aspergillus fumigatus AF98003; format: functional; in short: as §1

## CN(CC1CCN(C(=O)OC(C)(C)C)CC1)CC(O)(Cn1cncn1)c1ccc(Cl)cc1Cl (stereo unspecified)
Candida albicans
  MIC80: 0.039 µg/mL (≈ 0.0782 µM)
Aspergillus fumigatus
  MIC80: > 30 µg/mL

## CCC(C)n1ncn(-c2ccc(N3CCN(c4ccc(OCC5COC(Cn6cncn6)(c6ccc(Cl)cc6Cl)O5)cc4)CC3)cc2)c1=O (stereo unspecified) [ITRACONAZOLE]
Aspergillus fumigatus
  MIC80: 0.42 µg/mL (≈ 0.595 µM)

## CN(CC1CCN(C(=O)OC(C)(C)C)CC1)CC(O)(Cn1cncn1)c1ccc(F)cc1F (stereo unspecified)
Candida albicans
  MIC80: 0.153 µg/mL (≈ 0.329 µM)
Aspergillus fumigatus
  MIC80: > 30 µg/mL

## OC(CNCc1cccnc1)(Cn1cncn1)c1ccc(F)cc1F (stereo unspecified)
Candida albicans
  MIC80: 0.13 µg/mL (≈ 0.376 µM)
Aspergillus fumigatus
  MIC80: > 30 µg/mL

## OC(CNCc1ccncc1)(Cn1cncn1)c1ccc(Cl)cc1Cl (stereo unspecified)
Candida albicans
  MIC80: 0.036 µg/mL (≈ 0.0952 µM)
Aspergillus fumigatus
  MIC80: > 30 µg/mL

## CC(C)(C)OC(=O)N1CCC(CNCC(O)(Cn2cncn2)c2ccc(Cl)cc2Cl)CC1 (stereo unspecified)
Candida albicans
  MIC80: 0.026 µg/mL (≈ 0.0537 µM)
Aspergillus fumigatus
  MIC80: > 30 µg/mL

## OC(CNCc1cccnc1)(Cn1cncn1)c1ccc(Cl)cc1Cl (stereo unspecified)
Candida albicans
  MIC80: 0.037 µg/mL (≈ 0.0978 µM)
Aspergillus fumigatus
  MIC80: > 30 µg/mL

## CC(C)(C)OC(=O)N1CCC(CNCC(O)(Cn2cncn2)c2ccc(F)cc2F)CC1 (stereo unspecified)
Candida albicans
  MIC80: 0.027 µg/mL (≈ 0.0598 µM)
Aspergillus fumigatus
  MIC80: > 30 µg/mL

## OC(CNCc1ccccn1)(Cn1cncn1)c1ccc(F)cc1F (stereo unspecified)
Candida albicans
  MIC80: 0.22 µg/mL (≈ 0.637 µM)
Aspergillus fumigatus
  MIC80: > 30 µg/mL

## OC(Cn1cncn1)(Cn1cncn1)c1ccc(F)cc1F [FLUCONAZOLE]
Candida albicans
  MIC80: 0.19 µg/mL (≈ 0.62 µM)

## OC(CNCc1ccncc1)(Cn1cncn1)c1ccc(F)cc1F (stereo unspecified)
Candida albicans
  MIC80: 0.083 µg/mL (≈ 0.24 µM)
Aspergillus fumigatus
  MIC80: > 30 µg/mL

## OC(CNCC1CCNCC1)(Cn1cncn1)c1ccc(Cl)cc1Cl (stereo unspecified)
Candida albicans
  MIC80: 0.12 µg/mL (≈ 0.312 µM)
Aspergillus fumigatus
  MIC80: > 30 µg/mL

## OC(CNCC1CCNCC1)(Cn1cncn1)c1ccc(F)cc1F (stereo unspecified)
Candida albicans
  MIC80: 1.41 µg/mL (≈ 4.01 µM)
Aspergillus fumigatus
  MIC80: > 30 µg/mL

## OC(CNCc1ccccn1)(Cn1cncn1)c1ccc(Cl)cc1Cl (stereo unspecified)
Candida albicans
  MIC80: 0.023 µg/mL (≈ 0.0608 µM)
Aspergillus fumigatus
  MIC80: > 30 µg/mL
